{"source": "ChEMBL document CHEMBL4342515", "about": "“Boron Accumulation in Brain Tumor Cells through Boc-Protected Tryptophan as a Carrier for Boron Neutron Capture Therapy” (ACS Med Chem Lett, 2020)", "key": {"U-87 MG [1]": {"system": "U-87 MG", "test": "Cytotoxicity against human U87MG cells assessed as cell viability at 50 uM incubated for 1 hr followed by neutron irradiation for 3 mins by WST-1 assay", "type": "functional, cell-based", "details": "U-87MG ATCC"}, "LN-229 [2]": {"system": "LN-229", "test": "Cytotoxicity against human LN229 cells assessed as cell viability at 50 uM incubated for 1 hr followed by neutron irradiation for 3 mins by WST-1 assay", "type": "functional, cell-based"}, "[3]": {"test": "Cytotoxicity against mouse 3T3 cells assessed as cell viability incubated for 24 hrs by WST-1 assay (reference value: 57 %)", "type": "cell-based", "details": "NIH3T3 cells, read-out: Activity"}, "[4]": {"test": "Drug uptake in human U87MG cells at 50 uM incubated for 2 hrs by ICP-MS analysis", "type": "ADME, cell-based", "details": "u-87mg atcc"}, "[5]": {"test": "Drug uptake in human U87MG cells at 50 uM measured upto 4 hrs by ICP-MS analysis", "type": "ADME, cell-based", "details": "u-87mg atcc", "in_short": "(§1)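 Cellular boron accumulation was measured by ICP-MS as boron concentration (ppm) at time points over the incubation, up to 4 h. Mouse 3T3 cells served as the normal reference for the tumor/normal (T/N) ratio.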"}, "U-87 MG [6]": {"system": "U-87 MG", "test": "Cytotoxicity against human U87MG cells assessed as cell viability at 100 uM incubated for 24 hrs by WST-1 assay (reference value: 97 %)", "type": "functional, U-87MG ATCC", "details": "read-out: Activity"}, "[7]": {"test": "Aqueous solubility of compound", "type": "physicochemical", "details": "buffer"}, "[8]": {"test": "Drug uptake in human LN229 cells at 50 uM measured upto 4 hrs by ICP-MS analysis", "type": "ADME, cell-based", "details": "ln-229, 4 h", "in_short": "as §1"}, "LN-229 [9]": {"system": "LN-229", "test": "Cytotoxicity against human LN229 cells assessed as cell viability at 100 uM incubated for 24 hrs by WST-1 assay (reference value: 91 %)", "type": "functional", "details": "LN-229, 24 h, read-out: Activity"}, "U-87 MG [10]": {"system": "U-87 MG", "test": "Effect on LAT-1 expression in human U87MG cells at 50 uM incubated for 2 hrs by Western blot analysis", "type": "functional, cell-based", "details": "U-87MG ATCC", "in_short": "(§2)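 Western blot for LAT-1 protein in the three cell lines after 2 h incubation with the derivatives. Primary antibodies: LAT-1 (1:2500) and α-tubulin (1:5000) as loading reference. Qualitative comparison of expression level.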"}, "[11]": {"test": "Drug uptake in human LN229 cells at 50 uM incubated for 1 hr by ICP-MS analysis", "type": "ADME, cell-based", "details": "ln-229, 1 h"}, "[12]": {"test": "Ratio of drug uptake in human LN229 cells to drug uptake in mouse 3T3 cells measured at 1 hr", "type": "ADME, cell-based"}, "[13]": {"test": "Ratio of drug uptake in human U87MG cells to drug uptake in mouse 3T3 cells measured up to 4 hrs", "type": "ADME, cell-based"}, "NIH3T3": {"system": "NIH3T3", "test": "Downregulation of LAT-1 expression in mouse 3T3 cells at 50 uM incubated for 2 hrs by Western blot analysis", "type": "functional, cell-based", "in_short": "as §2"}, "LN-229 [14]": {"system": "LN-229", "test": "Effect on LAT-1 expression in human LN229 cells at 50 uM incubated for 2 hrs by Western blot analysis", "type": "functional, cell-based", "in_short": "as §2"}, "[15]": {"test": "Ratio of drug uptake in human LN229 cells to drug uptake in mouse 3T3 cells measured up to 4 hrs", "type": "ADME, cell-based"}}, "note": "Activity calls are given as the source filed them. The calls are words filed in the database; no cut-off is given here."}
{"smiles": "COC(=O)C(Cc1cn(C(=O)OC(C)(C)C)c2ccc(B3OC(C)(C)C(C)(C)O3)cc12)N(C(C)=O)C(=O)OC(C)(C)C", "note": "(configuration not stated)", "values": [{"measurement": "Activity", "setting": "U-87 MG [1]", "result": "Active"}, {"measurement": "Activity", "setting": "LN-229 [2]", "result": "Active"}, {"measurement": "viability at 24 h", "setting": "[3]", "result": 63.6, "unit": "%"}, {"measurement": "Drug uptake", "setting": "[4]", "result": 300, "unit": "ppm"}, {"measurement": "Drug uptake", "setting": "[5]", "result": "Active"}, {"measurement": "viability at 100 µM", "setting": "U-87 MG [6]", "result": 70.2, "unit": "%"}, {"measurement": "solubility", "setting": "[7]", "result": "Insoluble"}, {"measurement": "Drug uptake", "setting": "[8]", "result": "Active"}, {"measurement": "viability at 100 µM", "setting": "LN-229 [9]", "result": 70.8, "unit": "%"}]}
{"smiles": "COC(=O)C(Cc1cn(C(=O)OC(C)(C)C)c2ccc(B3OC(C)(C)C(C)(C)O3)cc12)N(C(=O)OC(C)(C)C)C(=O)OC(C)(C)C", "note": "(configuration not stated)", "values": [{"measurement": "Activity", "setting": "U-87 MG [10]", "result": "inactive"}, {"measurement": "Drug uptake", "setting": "[11]", "result": 450, "unit": "ppm"}, {"measurement": "Ratio", "setting": "[12]", "result": "> 9.66"}, {"measurement": "Ratio", "setting": "[13]", "result": "> 5"}, {"measurement": "Activity", "setting": "U-87 MG [1]", "result": "Active"}, {"measurement": "Activity", "setting": "LN-229 [2]", "result": "Active"}, {"measurement": "viability at 24 h", "setting": "[3]", "result": 60.2, "unit": "%"}, {"measurement": "Activity", "setting": "NIH3T3", "result": "Active"}, {"measurement": "Drug uptake", "setting": "[4]", "result": 300, "unit": "ppm"}, {"measurement": "Activity", "setting": "LN-229 [14]", "result": "inactive"}, {"measurement": "Drug uptake", "setting": "[5]", "result": "Active"}, {"measurement": "viability at 100 µM", "setting": "U-87 MG [6]", "result": 67.4, "unit": "%"}, {"measurement": "solubility", "setting": "[7]", "result": "Insoluble"}, {"measurement": "Drug uptake", "setting": "[8]", "result": "Active"}, {"measurement": "viability at 100 µM", "setting": "LN-229 [9]", "result": 60.7, "unit": "%"}, {"measurement": "Ratio", "setting": "[15]", "result": "> 5"}]}
{"smiles": "COC(=O)C(Cc1c(B2OC(C)(C)C(C)(C)O2)[nH]c2c(B3OC(C)(C)C(C)(C)O3)cccc12)N=[N+]=[N-]", "note": "(configuration not stated)", "values": [{"measurement": "viability at 24 h", "setting": "[3]", "result": 66.6, "unit": "%"}, {"measurement": "viability at 100 µM", "setting": "U-87 MG [6]", "result": 61.3, "unit": "%"}, {"measurement": "viability at 100 µM", "setting": "LN-229 [9]", "result": 57.2, "unit": "%"}]}
{"smiles": "COC(=O)C(Cc1c[nH]c2ccc(B3OC(C)(C)C(C)(C)O3)cc12)NC(C)=O", "note": "(configuration not stated)", "values": [{"measurement": "Activity", "setting": "U-87 MG [10]", "result": "inactive"}, {"measurement": "viability at 24 h", "setting": "[3]", "result": 60.2, "unit": "%"}, {"measurement": "Activity", "setting": "NIH3T3", "result": "Active"}, {"measurement": "Activity", "setting": "LN-229 [14]", "result": "inactive"}, {"measurement": "Drug uptake", "setting": "[5]", "result": "Not Active"}, {"measurement": "viability at 100 µM", "setting": "U-87 MG [6]", "result": 66.2, "unit": "%"}, {"measurement": "Drug uptake", "setting": "[8]", "result": "Not Active"}, {"measurement": "viability at 100 µM", "setting": "LN-229 [9]", "result": 69.9, "unit": "%"}]}
{"smiles": "COC(=O)C(Cc1cn(C(=O)OC(C)(C)C)c2cc(B3OC(C)(C)C(C)(C)O3)ccc12)N(C(=O)OC(C)(C)C)C(=O)OC(C)(C)C", "note": "(configuration not stated)", "values": [{"measurement": "Activity", "setting": "U-87 MG [10]", "result": "inactive"}, {"measurement": "Ratio", "setting": "[13]", "result": "> 5"}, {"measurement": "Activity", "setting": "U-87 MG [1]", "result": "Active"}, {"measurement": "Activity", "setting": "LN-229 [2]", "result": "Active"}, {"measurement": "viability at 24 h", "setting": "[3]", "result": 63.6, "unit": "%"}, {"measurement": "Activity", "setting": "NIH3T3", "result": "Active"}, {"measurement": "Activity", "setting": "LN-229 [14]", "result": "inactive"}, {"measurement": "Drug uptake", "setting": "[5]", "result": 300, "unit": "ppm"}, {"measurement": "viability at 100 µM", "setting": "U-87 MG [6]", "result": 60.1, "unit": "%"}, {"measurement": "solubility", "setting": "[7]", "result": "Insoluble"}, {"measurement": "Drug uptake", "setting": "[8]", "result": 300, "unit": "ppm"}, {"measurement": "viability at 100 µM", "setting": "LN-229 [9]", "result": 53.2, "unit": "%"}, {"measurement": "Ratio", "setting": "[15]", "result": "> 5"}]}
{"smiles": "COC(=O)C(N)Cc1c[nH]c2ccc(B3OC(C)(C)C(C)(C)O3)cc12", "note": "(configuration not stated)", "values": [{"measurement": "Activity", "setting": "U-87 MG [10]", "result": "inactive"}, {"measurement": "viability at 24 h", "setting": "[3]", "result": 53, "unit": "%"}, {"measurement": "Activity", "setting": "NIH3T3", "result": "Active"}, {"measurement": "Activity", "setting": "LN-229 [14]", "result": "inactive"}, {"measurement": "Drug uptake", "setting": "[5]", "result": "Not Active"}, {"measurement": "viability at 100 µM", "setting": "U-87 MG [6]", "result": 65.8, "unit": "%"}, {"measurement": "Drug uptake", "setting": "[8]", "result": "Not Active"}, {"measurement": "viability at 100 µM", "setting": "LN-229 [9]", "result": 67.3, "unit": "%"}]}
{"smiles": "N[C@@H](Cc1ccc(B(O)O)cc1)C(=O)O", "values": [{"measurement": "Activity", "setting": "U-87 MG [10]", "result": "inactive"}, {"measurement": "Drug uptake", "setting": "[11]", "result": "< 50", "unit": "ppm"}, {"measurement": "Ratio", "setting": "[12]", "result": 2.3}, {"measurement": "Activity", "setting": "U-87 MG [1]", "result": "Active"}, {"measurement": "Activity", "setting": "LN-229 [2]", "result": "Active"}, {"measurement": "viability at 24 h", "setting": "[3]", "result": 110, "unit": "%"}, {"measurement": "Activity", "setting": "NIH3T3", "result": "Active"}, {"measurement": "Activity", "setting": "LN-229 [14]", "result": "inactive"}, {"measurement": "viability at 100 µM", "setting": "U-87 MG [6]", "result": 67, "unit": "%"}, {"measurement": "viability at 100 µM", "setting": "LN-229 [9]", "result": 79.6, "unit": "%"}]}
